This note sets out measurements from ChEMBL document CHEMBL2311366, “MMP inhibition by barbiturate homodimers” (Bioorg Med Chem Lett, 2013).

Active and inactive are the calls of the source. The rule behind the calls is not given here.

One data set concerns the target Neutrophil collagenase (Homo sapiens, UniProt P22894). Description: Inhibition of human recombinant MMP-8 after 45 mins by fluorogenic assay. In a few lines:
(§1)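 Human recombinant enzymes in a fluorogenic activity assay. Test concentrations 0.01–10,000 nM, 45 min incubation. IC50 reported as mean SEM of at least three independent experiments.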

In data set [1] the target is T1, Interstitial collagenase (Homo sapiens) (UniProt P03956).
T1 sequence (whole entry): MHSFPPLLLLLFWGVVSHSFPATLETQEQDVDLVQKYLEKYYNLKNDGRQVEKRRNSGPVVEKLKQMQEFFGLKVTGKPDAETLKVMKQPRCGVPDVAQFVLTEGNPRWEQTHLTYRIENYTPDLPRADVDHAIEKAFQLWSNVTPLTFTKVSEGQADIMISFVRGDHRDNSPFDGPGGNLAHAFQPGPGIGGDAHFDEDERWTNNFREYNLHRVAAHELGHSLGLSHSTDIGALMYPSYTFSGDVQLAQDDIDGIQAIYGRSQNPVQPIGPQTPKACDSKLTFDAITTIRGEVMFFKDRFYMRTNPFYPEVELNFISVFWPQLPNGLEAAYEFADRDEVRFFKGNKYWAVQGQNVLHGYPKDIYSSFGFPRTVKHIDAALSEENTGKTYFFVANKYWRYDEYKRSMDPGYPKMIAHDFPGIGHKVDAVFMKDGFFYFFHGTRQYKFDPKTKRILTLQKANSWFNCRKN
Kind of data set: Inhibition of human recombinant MMP-1 at 10 uM after 45 mins by fluorogenic assay.

The next data set has as its target Collagenase 3 (Homo sapiens, UniProt P45452). Description: Inhibition of human recombinant MMP-13 after 45 mins by fluorogenic assay. The procedure, abridged:
as §1

A short description of data set [2]: Metabolic stability in human duodenal fluid assessed as compound remaining at 6 hrs. In kind it is ADME. The conditions noted are these: read-out: Stability. The procedure, abridged: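 Incubation at 37 °C in simulated human duodenal fluid. Remaining compound was measured by RP HPLC as a function of time.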

What is called IC50 is the midpoint of a concentration-inhibition curve.

Chain of Neutrophil collagenase (P22894 whole entry): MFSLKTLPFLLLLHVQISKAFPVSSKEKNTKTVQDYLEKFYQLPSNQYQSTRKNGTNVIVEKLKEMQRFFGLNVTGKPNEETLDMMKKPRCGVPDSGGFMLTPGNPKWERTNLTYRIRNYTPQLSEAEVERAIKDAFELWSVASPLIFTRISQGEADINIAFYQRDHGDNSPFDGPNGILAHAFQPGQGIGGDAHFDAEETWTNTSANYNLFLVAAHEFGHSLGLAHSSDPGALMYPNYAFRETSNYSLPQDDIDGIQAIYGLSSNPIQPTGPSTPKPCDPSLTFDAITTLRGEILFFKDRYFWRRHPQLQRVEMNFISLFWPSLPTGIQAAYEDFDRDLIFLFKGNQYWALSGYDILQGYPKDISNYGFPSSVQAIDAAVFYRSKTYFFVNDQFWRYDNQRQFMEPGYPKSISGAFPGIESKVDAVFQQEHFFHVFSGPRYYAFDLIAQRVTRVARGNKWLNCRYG

For `O=C1NC(=O)C(c2ccc(Oc3ccccc3)cc2)(N2CCCN(C(=O)CCCCCCCCCCCCCCCCCCCCC(=O)N3CCCN(C4(c5ccc(Oc6ccccc6)cc5)C(=O)NC(=O)NC4=O)CC3)CC2)C(=O)N1`, the IC50 stood at 162 nM at Neutrophil collagenase and 225 nM at Collagenase 3. In addition, in data set [1], the inhibition result was “inactive”.
In the case of `O=C1NC(=O)C(c2ccc(Oc3ccccc3)cc2)(N2CCCN(C(=O)CCCCC(=O)N3CCCN(C4(c5ccc(Oc6ccccc6)cc5)C(=O)NC(=O)NC4=O)CC3)CC2)C(=O)N1`, the IC50 is 60 nM at Neutrophil collagenase and 23 nM on Collagenase 3. Also, the inhibition entry in data set [1] is “inactive”.
With `O=C1NC(=O)C(c2ccc(Oc3ccccc3)cc2)(N2CCCN(C(=O)CCCCCCC(=O)N3CCCN(C4(c5ccc(Oc6ccccc6)cc5)C(=O)NC(=O)NC4=O)CC3)CC2)C(=O)N1`, the results for the IC50 at Neutrophil collagenase and on Collagenase 3 were 88 nM and 155 nM, respectively. Further, in data set [1], the inhibition entry is “inactive”.
As for `CCCCCCCCCCCCCC(=O)N1CCCN(C2(c3ccc(Oc4ccccc4)cc3)C(=O)NC(=O)NC2=O)CC1`, in data set [1], the inhibition entry is “inactive”.
`O=C1NC(=O)C(c2ccc(Oc3ccccc3)cc2)(N2CCCN(C(=O)CCCCCCCCCCC(=O)N3CCCN(C4(c5ccc(Oc6ccccc6)cc5)C(=O)NC(=O)NC4=O)CC3)CC2)C(=O)N1`: the IC50 is 125 nM on Neutrophil collagenase and 104 nM on Collagenase 3. In addition, the inhibition result in data set [1] was “inactive”.
With `CCCC(=O)N1CCCN(C2(c3ccc(Oc4ccccc4)cc3)C(=O)NC(=O)NC2=O)CC1`, in data set [1], the inhibition entry is “inactive”.
Consider `O=C1NC(=O)C(c2ccc(Oc3ccccc3)cc2)(N2CCCN(C(=O)CCCCCC(=O)N3CCCN(C4(c5ccc(Oc6ccccc6)cc5)C(=O)NC(=O)NC4=O)CC3)CC2)C(=O)N1`, for which the IC50 at Neutrophil collagenase turned out to be 117 nM; at Collagenase 3, 648 nM. Also, in data set [1], the inhibition entry was “inactive”.
For `O=C1NC(=O)C(c2ccc(Oc3ccccc3)cc2)(N2CCCN(C(=O)CCCCCCCCC(=O)N3CCCN(C4(c5ccc(Oc6ccccc6)cc5)C(=O)NC(=O)NC4=O)CC3)CC2)C(=O)N1`, the 50% inhibitory concentration (IC50) on Neutrophil collagenase turned out to be 91 nM; on Collagenase 3, 106 nM. The inhibition entry in data set [1] was “inactive”.
Take `O=C1NC(=O)C(c2ccc(Oc3ccccc3)cc2)(N2CCCN(C(=O)CCCC(=O)N3CCCN(C4(c5ccc(Oc6ccccc6)cc5)C(=O)NC(=O)NC4=O)CC3)CC2)C(=O)N1`: the figures for the IC50 at Neutrophil collagenase and on Collagenase 3 were 85 nM and 164 nM, respectively. Moreover, the inhibition result in data set [1] is “inactive”. Moreover, in data set [2], the remaining at 6 h was over 50%.
For `O=C1NC(=O)C(c2ccc(Oc3ccccc3)cc2)(N2CCCN(C(=O)CCCCCCCC(=O)N3CCCN(C4(c5ccc(Oc6ccccc6)cc5)C(=O)NC(=O)NC4=O)CC3)CC2)C(=O)N1`, the IC50 at Neutrophil collagenase was found to be 98 nM; on Collagenase 3, 44 nM. Also, the inhibition result in data set [1] is “inactive”.
The matching figures for `O=C1NC(=O)C(c2ccc(Oc3ccccc3)cc2)(N2CCCN(C(=O)CCCCCCCCCCCCCCC(=O)N3CCCN(C4(c5ccc(Oc6ccccc6)cc5)C(=O)NC(=O)NC4=O)CC3)CC2)C(=O)N1`: 282 nM, 134 nM and “inactive”.
As for `O=C1NC(=O)C(c2ccc(Oc3ccccc3)cc2)(N2CCCN(C(=O)CCC(=O)N3CCCN(C4(c5ccc(Oc6ccccc6)cc5)C(=O)NC(=O)NC4=O)CC3)CC2)C(=O)N1`, the results for the IC50 at Neutrophil collagenase and on Collagenase 3 were 44 nM and 11 nM, respectively. Moreover, the inhibition entry in data set [1] was “inactive”.
For `O=C1NC(=O)C(c2ccc(Oc3ccccc3)cc2)(N2CCCN(C(=O)c3ccc(C(=O)N4CCCN(C5(c6ccc(Oc7ccccc7)cc6)C(=O)NC(=O)NC5=O)CC4)cc3)CC2)C(=O)N1`, in that order: 46 nM, 23 nM and “inactive”.
For `O=C1NC(=O)C(c2ccc(Oc3ccccc3)cc2)(N2CCCN(C(=O)CCCCCCCCCCCCC(=O)N3CCCN(C4(c5ccc(Oc6ccccc6)cc5)C(=O)NC(=O)NC4=O)CC3)CC2)C(=O)N1`, in that order: 217 nM, 70 nM and “inactive”.
